Experimental data as given in ChEMBL document CHEMBL1153402, “Pyrido[2,3-e]-1,2,4-triazolo[4,3-a]pyrazin-1-one as a new scaffold to develop potent and selective human A3 adenosine receptor antagonists. Synthesis, pharmacological evaluation, and ligand-receptor modeling studies” (J Med Chem, 2009).

What was measured:
[1] = target: T1, Adenosine receptor A2a (Homo sapiens, UniProt P29274); experiment: Displacement of [3H]NECA from human cloned adenosine A2A receptor expressed in CHO cells; format: cell-based
[2] = target: T2, Adenosine receptor A1 (Homo sapiens) (UniProt P30542); experiment: Displacement of [3H]DPCPX from human cloned adenosine A1 receptor expressed in CHO cells at 10 uM; format: cell-based
T2 sequence (whole entry): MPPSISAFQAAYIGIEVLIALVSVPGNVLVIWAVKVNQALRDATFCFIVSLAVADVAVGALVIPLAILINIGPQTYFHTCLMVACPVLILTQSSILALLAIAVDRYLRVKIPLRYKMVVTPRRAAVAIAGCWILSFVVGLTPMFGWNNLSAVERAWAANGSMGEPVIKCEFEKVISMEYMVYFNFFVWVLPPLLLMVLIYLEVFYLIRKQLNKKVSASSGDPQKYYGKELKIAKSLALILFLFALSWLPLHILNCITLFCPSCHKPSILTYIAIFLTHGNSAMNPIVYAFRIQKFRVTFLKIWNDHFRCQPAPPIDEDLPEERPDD
How it was run: (§1)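 CHO cell membranes stably expressing hA1 or hA2A; radioligands [3H]DPCPX (hA1, Kd 3 nM) and [3H]NECA (hA2A, Kd 30 nM). IC50 from five displacer concentrations in triplicate, nonlinear regression; Ki by Cheng–Prusoff; four separate assays. Single-point values as percent inhibition of specific binding at 10 μM.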

[3] = target: T3, Adenosine receptor A1 (Bos taurus, UniProt P28190); experiment: Displacement of [3H]DPCPX from bovine brain cortical membrane adenosine A1 receptor
T3 sequence (P28190 whole entry): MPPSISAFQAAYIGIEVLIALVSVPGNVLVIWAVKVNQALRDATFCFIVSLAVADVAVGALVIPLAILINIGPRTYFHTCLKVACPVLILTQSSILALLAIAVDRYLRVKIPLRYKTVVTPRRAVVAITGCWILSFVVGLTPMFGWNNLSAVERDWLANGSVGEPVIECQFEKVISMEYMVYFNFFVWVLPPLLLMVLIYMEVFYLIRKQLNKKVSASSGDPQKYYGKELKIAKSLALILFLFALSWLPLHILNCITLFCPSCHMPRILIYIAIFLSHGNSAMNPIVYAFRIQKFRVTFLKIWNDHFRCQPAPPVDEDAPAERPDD

[4] = target: T4, Adenosine receptor A3 (Homo sapiens, UniProt P0DMS8); experiment: Displacement of [125I]AB-MECA from human cloned adenosine A3 receptor expressed in CHO cells; format: cell-based
T4 sequence (P0DMS8 whole entry): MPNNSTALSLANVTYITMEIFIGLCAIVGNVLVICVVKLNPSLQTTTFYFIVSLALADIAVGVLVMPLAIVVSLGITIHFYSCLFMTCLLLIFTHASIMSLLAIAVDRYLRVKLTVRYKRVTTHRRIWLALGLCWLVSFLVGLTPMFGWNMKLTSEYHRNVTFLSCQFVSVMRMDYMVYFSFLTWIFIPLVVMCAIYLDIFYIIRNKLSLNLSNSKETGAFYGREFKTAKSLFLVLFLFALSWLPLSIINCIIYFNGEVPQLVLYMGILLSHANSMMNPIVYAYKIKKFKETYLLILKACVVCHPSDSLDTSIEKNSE

[5] = Displacement of [3H]CGS 21680 from bovine striatal membrane adenosine A2A receptor; design: species or system Bos taurus
[6] = species on record: Bos taurus; experiment: Displacement of [3H]CGS 21680 from bovine striatal membrane adenosine A2A receptor at 20 uM
How it was run: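 IC50 from five concentrations in triplicate, nonlinear regression; Ki via Cheng–Prusoff from four assays. Single-point values as percent inhibition at 20 μM.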

[7] = target: T1, Adenosine receptor A2a; experiment: Displacement of [3H]NECA from human cloned adenosine A2A receptor expressed in CHO cells at 10 uM; format: cell-based; how it was run: as §1
[8] = target: T5, Adenosine receptor A1 (Bos taurus) (UniProt P28190); experiment: Displacement of [3H]DPCPX from bovine brain cortical membrane adenosine A1 receptor at 20 uM
T5 sequence (whole entry): T3 sequence (P28190 whole entry)
How it was run: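 Bovine cerebral cortical membranes; [3H]DPCPX displacement (Kd 0.3 nM). IC50 from five displacer concentrations in triplicate; Ki by Cheng–Prusoff, mean of four assays.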

[9] = target: T6, Adenosine receptor A3 (Homo sapiens) (UniProt P0DMS8); experiment: Displacement of [125I]AB-MECA from human cloned adenosine A3 receptor expressed in CHO cells at 1 uM; format: cell-based
T6 sequence (whole entry): T4 sequence (P0DMS8 whole entry)
How it was run: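 IC50 from five displacer concentrations, each in triplicate, by nonlinear regression; Ki by Cheng–Prusoff. Ki as mean of four separate assays, each in triplicate; single-point values as percent inhibition of specific binding at 1 μM.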

[10] = species on record: Bos taurus; experiment: Displacement of [3H]CGS 21680 from bovine striatal membrane adenosine A2A receptor at 10 uM
[11] = target: T5, Adenosine receptor A1 (Bos taurus); experiment: Displacement of [3H]DPCPX from bovine brain cortical membrane adenosine A1 receptor at 10 uM

T1 sequence (P29274 whole entry): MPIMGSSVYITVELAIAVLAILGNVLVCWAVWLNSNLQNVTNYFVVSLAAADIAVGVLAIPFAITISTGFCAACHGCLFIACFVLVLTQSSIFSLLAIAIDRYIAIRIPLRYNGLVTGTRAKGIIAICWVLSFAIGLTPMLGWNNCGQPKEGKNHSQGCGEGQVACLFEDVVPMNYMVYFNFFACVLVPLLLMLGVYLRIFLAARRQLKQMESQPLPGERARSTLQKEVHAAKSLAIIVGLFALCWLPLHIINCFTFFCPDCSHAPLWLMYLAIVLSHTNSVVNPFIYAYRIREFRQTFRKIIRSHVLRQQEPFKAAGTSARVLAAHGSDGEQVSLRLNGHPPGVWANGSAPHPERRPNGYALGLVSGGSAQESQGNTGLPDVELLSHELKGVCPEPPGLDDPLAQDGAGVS

Row | SMILES | Ki [3] [nM] | Ki [4] [nM] | Activity [6] [%] | Activity [9] [%] | further results
1 | O=C(Cc1ccccc1)Nc1nc2ncccc2n2c(=O)n(-c3ccccc3)nc12 | 7.15 | 11.7 | – | – | Ki [1]: 208 nM; Activity [2]: 37%; Ki [5]: 414 nM
2 | COc1ccc(-n2nc3c(NC(C)=O)nc4ncccc4n3c2=O)cc1 | – | 41 | 19 | – | Activity [7]: 29%; Activity [8]: 56%; Activity [2]: 48%
3 | Nc1nc2ncccc2n2c(=O)n(-c3ccccc3)nc12 | 3.1 | 656 | – | – | Ki [5]: 92.6 nM
4 | O=c1[nH]c2ncccc2n2c(=O)n(-c3ccccc3)nc12 | 145 | 251 | 12 | – | Activity [7]: 0%
5 | CCOC(=O)c1ccc(-n2nc3c(N)nc4ncccc4n3c2=O)cc1 | – | – | 17 | 0 | Activity [8]: 39%
6 | CC(=O)Nc1nc2ncccc2n2c(=O)n(-c3ccccc3)nc12 | 14 | 138 | 59 | – | –
7 | O=c1[nH]c2ncccc2n2c(=O)n(-c3ccc(F)cc3)nc12 | 306 | 590 | 26 | – | –
8 | O=c1[nH]c2ncccc2n2c(=O)n(-c3ccc(O)cc3)nc12 | 449 | – | 0 | 32 | –
9 | CC(=O)Nc1nc2c([N+](=O)[O-])cccc2n2c(=O)n(-c3ccccc3)nc12 | – | – | – | 18 | Activity [10]: 36%
10 | O=C(Nc1nc2c([N+](=O)[O-])cccc2n2c(=O)n(-c3ccccc3)nc12)c1ccccc1 | – | – | – | – | Activity [10]: 0%; Activity [11]: 32%
11 | COc1ccc(-n2nc3c(NC(C)=O)nc4c([N+](=O)[O-])cccc4n3c2=O)cc1 | – | – | – | 36 | Activity [10]: 7%; Activity [11]: 0%
12 | CCCn1c(=O)c2[nH]c(C3CCCC3)nc2n(CCC)c1=O [1,3-DIPROPYL-8-CYCLOPENTYLXANTHINE [DPCPX]] | – | – | – | – | Ki [5]: 337 nM
13 | O=C(c1ccccc1)N(C(=O)c1ccccc1)c1nc2ncccc2n2c(=O)n(-c3ccccc3)nc12 | 70.7 | 335 | 12 | – | –
14 | Nc1nc2c([N+](=O)[O-])cccc2n2c(=O)n(-c3ccc(O)cc3)nc12 | – | – | – | 45 | –
15 | O=c1n(-c2ccccc2)nc2c(NC3CCCCC3)nc3c([N+](=O)[O-])cccc3n12 | – | 281 | – | – | –
